The source made the active and inactive calls.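 Rule for the calls: active = AC50 at or below twice the top valid dose for that sample, with falling signal; inconclusive = flat curve with inhibition of 30 to 70%, or poor fit; inactive = activity in the wrong direction, plus the rest.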
Target: Scavenger receptor class B member 1 (Mus musculus) (UniProt Q61009)
Test: inhibitors of HDL uptake via mouse SR-BI, dose response, ldlA[mSR-BI] CHO cells, fluorescence plate reader, dry powder, set 8 (AID 602285)
Settings: DiI-HDL uptake fluorescence, 3 h
Method in brief: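 Reagent: DiI-labelled HDL, 10 µg protein/mL / System: ldlA[mSR-BI] cells, LDL receptor-deficient CHO line overexpressing murine SR-BI / Times: overnight cell plating, then 3 h compound and DiI-HDL exposure at 37 °C / Dosing: pin-transferred compounds, dose series / Detection: Washed-cell DiI fluorescence, ex 550/em 595 nm / Buffer or medium: Ham's F12, fatty acid-free BSA, HEPES pH 7.4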

Sequence of Scavenger receptor class B member 1 (Mus musculus) (Q61009 whole entry, looked up): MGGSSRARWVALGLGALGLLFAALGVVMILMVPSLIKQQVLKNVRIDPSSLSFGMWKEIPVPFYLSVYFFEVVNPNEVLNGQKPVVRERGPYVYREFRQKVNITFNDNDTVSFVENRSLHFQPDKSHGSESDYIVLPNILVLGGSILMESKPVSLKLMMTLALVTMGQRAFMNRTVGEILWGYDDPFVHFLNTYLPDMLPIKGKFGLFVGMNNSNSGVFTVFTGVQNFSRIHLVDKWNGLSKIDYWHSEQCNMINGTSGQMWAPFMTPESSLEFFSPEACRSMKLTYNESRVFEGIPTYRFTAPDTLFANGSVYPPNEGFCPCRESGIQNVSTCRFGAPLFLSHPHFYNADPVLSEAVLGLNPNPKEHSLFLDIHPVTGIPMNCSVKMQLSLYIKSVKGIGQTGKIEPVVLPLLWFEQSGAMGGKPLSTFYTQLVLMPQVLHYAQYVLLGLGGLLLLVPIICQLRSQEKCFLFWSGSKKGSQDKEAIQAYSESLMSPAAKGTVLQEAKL

| Compound | AC50 | further results |
| --- | --- | --- |
| CO[C@H]1CN(C)C(=O)c2ccc(NC(=O)C3CCCC3)cc2OC[C@@H](C)N(C(=O)CC2CC2)C[C@@H]1C | – | activity change, negative = inhibition (at 35 µM (top of the series)): inactive |
| C[C@@H]1CN([C@H](C)CO)C(=O)c2cc(NC(=O)Cc3cn(C)c4ccccc34)ccc2O[C@H]1CN(C)Cc1ccc(C(F)(F)F)cc1 | 0.653 µM | – |
| C[C@@H]1CN([C@@H](C)CO)C(=O)Cc2cc(N(C)C)ccc2O[C@@H]1CN(C)Cc1ccc(C(=O)O)cc1 | 34.4 µM | – |
| C[C@@H]1CN([C@H](C)CO)C(=O)c2cc(NC(=O)Cc3cn(C)c4ccccc34)ccc2O[C@H]1CN(C)Cc1ccc(C(=O)Nc2ccccc2N)cc1 | 1.72 µM | – |
| C[C@@H]1CN([C@H](C)CO)C(=O)c2cc(NC(=O)Cc3cn(C)c4ccccc34)ccc2O[C@H]1CN(C)C(=O)Nc1ccc(C(F)(F)F)cc1 | 2.18 µM | – |
| Cc1ccc(S(=O)(=O)N(C)C[C@@H]2Oc3ccc(NC(=O)Cc4cn(C)c5ccccc45)cc3C(=O)N([C@H](C)CO)C[C@H]2C)cc1 | 0.21 µM | – |
| C[C@H](CO)N1C[C@H](C)[C@H](CN(C)CC2CCCCC2)Oc2c(NS(=O)(=O)c3cn(C)cn3)cccc2C1=O | > 70 µM (inactive) | – |
| C[C@@H]1CN([C@H](C)CO)C(=O)c2cc(NC(=O)CCC(F)(F)F)ccc2O[C@H]1CN(C)S(=O)(=O)c1ccc(Cl)cc1 | 0.258 µM | – |
| C[C@@H]1CN([C@H](C)CO)C(=O)c2cc(NS(=O)(=O)c3ccc(Cl)cc3)ccc2O[C@H]1CN(C)S(=O)(=O)c1ccc(Cl)cc1 | – | activity change, negative = inhibition (at 35 µM (top of the series)): inactive |
| C[C@@H]1CN([C@H](C)CN)C(=O)c2cc(NC(=O)Cc3cn(C)c4ccccc34)ccc2O[C@H]1CN(C)S(=O)(=O)c1ccc(Cl)cc1 | – | activity change, negative = inhibition (at 11 µM (top of the series)): inactive |
| COc1ccc(NC(=O)N(C)C[C@@H]2Oc3ccc(NC(=O)Cc4cn(C)c5ccccc45)cc3C(=O)N([C@H](C)CO)C[C@H]2C)cc1 | 1.75 µM | – |
| C[C@@H]1CN([C@H](C)CO)C(=O)c2cc(NC(=O)Cc3cn(C)c4ccccc34)ccc2O[C@H]1CN(C)S(C)(=O)=O | 9.87 µM | – |
| C[C@@H]1CN([C@@H](C)CO)C(=O)Cc2cc(NS(=O)(=O)c3cn(C)cn3)ccc2O[C@@H]1CN(C)Cc1ccc(Cl)c(Cl)c1 | – | activity change, negative = inhibition (at 35 µM (top of the series)): inactive |
| Cc1noc(C)c1S(=O)(=O)N(C)C[C@H]1Oc2c(NC(=O)c3nc4ccccc4s3)cccc2C(=O)N([C@H](C)CO)C[C@H]1C | – | activity change, negative = inhibition (at 35 µM (top of the series)): inactive |
| C[C@@H]1CN([C@H](C)CO)C(=O)c2cc(NC(=O)Nc3cccc4ccccc34)ccc2O[C@H]1CN(C)S(=O)(=O)c1ccc(Cl)cc1 | 0.165 µM | – |
| C[C@H](CO)N1C[C@H](C)[C@H](CN(C)C)Oc2c(NS(C)(=O)=O)cccc2C1=O | > 70 µM (inactive) | – |
| C[C@@H]1CN([C@H](C)CO)C(=O)c2cc(NC(=O)Cc3cn(C)c4ccccc34)ccc2O[C@H]1CN(C)Cc1ccc(Oc2ccccc2)cc1 | – | activity change, negative = inhibition (at 35 µM (top of the series)): inactive |
| C[C@@H]1CN([C@H](C)CO)C(=O)c2cc(NC(=O)Cc3cn(C)c4ccccc34)ccc2O[C@H]1CN(C)S(=O)(=O)c1cn(C)cn1 | 6.39 µM | – |
| C[C@@H]1CN([C@H](C)CO)C(=O)c2cc(NS(C)(=O)=O)ccc2O[C@H]1CN(C)S(=O)(=O)c1ccc(Cl)cc1 | 1.64 µM | – |
| C[C@@H]1CN([C@H](C)CO)C(=O)c2cc(NC(=O)Cc3cn(C)c4ccccc34)ccc2O[C@H]1CN(C)Cc1ccncc1 | 1.3 µM | – |

Now from value to molecule, other results behind:

| AC50 | Compound | further results |
| --- | --- | --- |
| 0.865 µM | C[C@@H]1CN([C@H](C)CO)C(=O)c2cc(NC(=O)Cc3cn(C)c4ccccc34)ccc2O[C@H]1CN(C)Cc1ccc2c(c1)OCO2 | – |
| 1.55 µM | C[C@@H]1CN([C@H](C)CO)C(=O)c2cc(NC(=O)Cc3cn(C)c4ccccc34)ccc2O[C@H]1CN(C)Cc1ccccc1 | – |
| 8.3 µM | C[C@@H]1CN([C@H](C)CO)C(=O)c2cc(NC(=O)Cc3cn(C)c4ccccc34)ccc2O[C@H]1CN(C)C(=O)Nc1cccc2ccccc12 | – |
| 33.2 µM | C[C@@H]1CN([C@H](C)CO)C(=O)Cc2cc(NC(=O)Cc3cn(C)c4ccccc34)ccc2O[C@H]1CN(C)S(=O)(=O)c1ccc(F)cc1 | – |
| 2.01 µM | COc1ccc(S(=O)(=O)N(C)C[C@@H]2Oc3ccc(NC(=O)Cc4cn(C)c5ccccc45)cc3C(=O)N([C@H](C)CO)C[C@H]2C)cc1 | – |
| 11.5 µM | C[C@@H]1CN([C@H](C)CO)C(=O)c2cc(NC(=O)Cc3cn(C)c4ccccc34)ccc2O[C@@H]1CN(C)S(=O)(=O)c1ccc(Cl)cc1 | – |
| > 70 µM (inactive) | COc1ccc(CN(C)C[C@@H]2Oc3ccc(NC(=O)CCCN(C)C)cc3C(=O)N([C@H](C)CO)C[C@H]2C)cc1 | – |
| 0.856 µM | C[C@@H]1CN([C@H](C)CO)C(=O)c2cc(NC(=O)Nc3ccc4c(c3)OCO4)ccc2O[C@H]1CN(C)S(=O)(=O)c1ccc(Cl)cc1 | – |

Reference: PubChem BioAssay AID602285 (Broad Institute, 2012)
